Key:
[1] = molecular target: T1, Adrenergic receptor alpha-2 (Rattus norvegicus, UniProt P22086+P19328+P22909); assay: Ability to displace [3H]clonidine from alpha-2 adrenergic receptor in rat brain homogenates in vitro; type: tissue-based
T1 sequence (P22086 whole entry): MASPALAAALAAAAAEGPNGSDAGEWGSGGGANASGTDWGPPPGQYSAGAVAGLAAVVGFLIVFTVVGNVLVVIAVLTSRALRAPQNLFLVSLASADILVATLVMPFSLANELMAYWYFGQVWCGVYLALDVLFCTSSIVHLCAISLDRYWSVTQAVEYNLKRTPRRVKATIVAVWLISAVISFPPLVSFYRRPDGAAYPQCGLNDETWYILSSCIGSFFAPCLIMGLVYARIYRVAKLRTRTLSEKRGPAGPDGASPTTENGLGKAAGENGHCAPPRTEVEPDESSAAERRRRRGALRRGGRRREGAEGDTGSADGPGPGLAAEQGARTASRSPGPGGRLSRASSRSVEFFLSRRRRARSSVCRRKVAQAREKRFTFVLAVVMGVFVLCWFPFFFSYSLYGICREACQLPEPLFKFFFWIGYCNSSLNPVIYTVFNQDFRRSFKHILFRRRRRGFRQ
T1 sequence (P19328 whole entry): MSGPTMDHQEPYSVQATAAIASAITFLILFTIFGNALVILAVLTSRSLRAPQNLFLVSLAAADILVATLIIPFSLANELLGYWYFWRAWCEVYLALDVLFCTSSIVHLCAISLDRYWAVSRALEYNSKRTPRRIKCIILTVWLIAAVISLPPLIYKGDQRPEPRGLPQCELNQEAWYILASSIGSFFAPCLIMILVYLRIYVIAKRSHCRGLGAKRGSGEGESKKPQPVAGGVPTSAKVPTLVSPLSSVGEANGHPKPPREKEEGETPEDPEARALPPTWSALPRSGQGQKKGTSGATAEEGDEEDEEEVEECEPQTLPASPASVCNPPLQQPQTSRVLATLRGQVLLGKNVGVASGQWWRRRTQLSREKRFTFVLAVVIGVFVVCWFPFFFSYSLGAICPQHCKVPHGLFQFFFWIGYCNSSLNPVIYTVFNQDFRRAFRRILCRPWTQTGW
T1 sequence (P22909 whole entry): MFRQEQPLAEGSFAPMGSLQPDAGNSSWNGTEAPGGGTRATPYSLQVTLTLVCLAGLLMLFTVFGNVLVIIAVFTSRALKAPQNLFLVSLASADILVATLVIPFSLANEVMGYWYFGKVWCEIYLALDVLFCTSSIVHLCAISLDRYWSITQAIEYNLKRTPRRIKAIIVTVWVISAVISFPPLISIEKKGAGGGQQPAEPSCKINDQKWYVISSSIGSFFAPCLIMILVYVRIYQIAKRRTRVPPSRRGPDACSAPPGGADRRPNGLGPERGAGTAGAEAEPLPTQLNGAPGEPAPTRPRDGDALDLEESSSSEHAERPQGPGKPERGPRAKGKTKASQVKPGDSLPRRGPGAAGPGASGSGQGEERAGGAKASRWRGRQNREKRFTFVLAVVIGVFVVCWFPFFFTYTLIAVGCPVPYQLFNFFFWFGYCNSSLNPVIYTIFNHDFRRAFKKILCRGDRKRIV
Outline: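 Rat cerebral cortex homogenized in 50 mM Tris pH 7.7, washed twice by centrifugation at 48000g, resuspended in 50 volumes. Membranes incubated with 0.4 nM [3H]clonidine plus varied test concentrations, 30 min at 25 °C. Nonspecific binding defined with 1 μM unlabeled clonidine. GF/B filtration, scintillation counting. Run in triplicate; logit plot IC50 converted to apparent Ki (Cheng–Prusoff).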

Mus musculus [2] = assay: Effective dose required for inhibition of tetrabenazine-induced ptosis in mouse by peroral administration; Values ranges from 12-25; details: po
[3] = molecular target: T1, Adrenergic receptor alpha-2; assay: (§1) In vitro antagonistic activity against alpha-2 adrenergic receptor in isolated electrically stimulated rat vas deferens (clonidine-induced decrease in twitch height); type: functional, tissue-based
Rattus norvegicus [4] = organism: Rattus norvegicus; assay: Inhibition of [3H]norepinephrine uptake into rat brain synaptosomes in vitro;Values ranges from :20-180; type: functional
Outline: (§2)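 Male Sprague–Dawley rat (180–240 g) cortex (NE, 5-HT) or striatum (DA) crude P2 synaptosomes in 0.32 M sucrose. Preincubated 5 min at 25 °C with drug in Krebs–Ringer phosphate containing ascorbate, EDTA, nialamide; 0.1 μM final [3H]amine added for 5 min. Stopped by cold saline and GF/B filtration; nonspecific uptake at 4 °C. IC50 with 95% limits computed.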

Rattus norvegicus [5] = organism: Rattus norvegicus; assay: Inhibition of [3H]5-HT uptake into rat brain synaptosomes in vitro Values ranges from: 0.3-0.5; type: functional; outline: as §2
Rattus norvegicus [6] = organism: Rattus norvegicus; assay: Inhibition of [3H]-dopamine uptake into rat brain synaptosomes in vitro;Values ranges from :18-39; type: functional; outline: as §2
Mus musculus [7] = assay: Effective dose required to antagonise clonidine-induced antinociception(ACA) in mouse by peroral administration at maximum response 100.; type: functional
[8] = molecular target: T1, Adrenergic receptor alpha-2; assay: as §1; type: functional, tissue-based; remark: listed apart in the source
[9] = selectivity ratio (Alpha-1[3H]-prazosin/Alpha2[3H]-clonidine)
Mus musculus [10] = assay: Effective dose required to antagonise clonidine-induced antinociception(ACA) in mouse by peroral administration;Values ranges from: 15-86; type: functional; details: po
Rattus norvegicus [11] = organism: Rattus norvegicus; assay: Inhibition of [3H]5-HT uptake into rat brain synaptosomes in vitro;Value ranges from:0.2-0.8; type: functional; outline: as §2
Mus musculus [12] = assay: Effective dose required for inhibition of tetrabenazine-induced ptosis in mouse by peroral administration at maximum response 30.; type: functional
Rattus norvegicus [13] = organism: Rattus norvegicus; assay: Inhibition of [3H]dopamine uptake into rat brain synaptosomes in vitro;Value ranges from:2.5-4.5; type: functional; outline: as §2
Rattus norvegicus [14] = organism: Rattus norvegicus; assay: Inhibition of [3H]norepinephrine uptake into rat brain synaptosomes in vitro;Value ranges from:1.9-4.4; type: functional; outline: as §2

Row | Structure (SMILES) | Ki [1] | ED50 (Mus musculus [2]) | pA2 [3] | IC50 (Rattus norvegicus [4]) | IC50 (Rattus norvegicus [5]) | IC50 (Rattus norvegicus [6]) | Inhibition (Mus musculus [7]) | pA2 [8] | Selectivity ratio [9] | ED50 (Mus musculus [10]) | IC50 (Rattus norvegicus [11]) | Inhibition (Mus musculus [12]) | IC50 (Rattus norvegicus [13]) | IC50 (Rattus norvegicus [14]) | Ratio [9]
1 | CC1=C(CC2=NCCN2)CCc2ccccc21.Cl | 12 nM | 18 mg/kg | 7.19 | 60000 nM | 400 nM | 26000 nM | 50% | 7.19 | 12.3 |  |  |  |  |  | 
2 | C1=C(CC2=NCCN2)CCc2ccccc21.Cl [NAPAMEZOLE HYDROCHLORIDE] | 23 nM |  | 7.76 |  |  |  |  | 7.76 |  | 36 mg/kg | 400 nM | 35% | 3300 nM | 2900 nM | 3.4

Reference: ChEMBL document CHEMBL1123816, “Synthesis and antidepressant properties of novel 2-substituted 4,5-dihydro-1H-imidazole derivatives” (J Med Chem, 1987)
